MrgX1 antagonist = antagonists of human MrgX1 receptor, primary screen, HEK293 cells, Fluo-4 calcium flux | Mas-related G-protein coupled receptor member X1 (Homo sapiens), Q96LB2 | BAM8-22 antagonism; stronger effect = lower value | B-score at 10 µM | 310,000 compounds, 1.3% hits | AID 588676, 2011;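 active = calcium-response B-score plate-corrected more than 3 library SD below zero, starting fluorescence within 5 deviations, no agonist response on first addition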;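 also: peak minus trough fluorescence over baseline after final BAM8-22 challenge near maximal dose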
RGS4 act = RGS4 potentiators or activators, primary screen, cell-based, HEK293 M3R inducible RGS4, calcium flux | carbachol calcium flux Fluo4; stronger effect = lower value | B-score at 10 µM | 310,000 compounds, 0.92% hits | AID 463111, 2010;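 active = B-score of the integrated calcium signal more than 4 SD below the library mean, with starting fluorescence not abnormally high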;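 also: negative B-score means reduced calcium response which marks RGS4 activation or potentiation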
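test system = M3R-expressing HEK293 line, RGS4 induced by doxycycline | probe or stimulus = carbachol at ECmax as muscarinic agonist stimulus | timing = dye loading 30 min 37 °C, buffer rest 30 min RT | signal = calcium dye Fluo4 fluorescence | evaluation = B score from integrated fluorescence ratio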
Cl transport mod = KCC2 cotransporter modulators, thallium flux, primary screen, cell-based, HEK293 KCC2, FluoZin-2 fluorescence, MLSMR; Solute carrier family 12 member 5 (Homo sapiens), Q9H2X9; KCC2 cells, thallium flux FluoZin-2 fluorescence; B-score of Tl+ flux slope (higher = more flux/activation; lower = inhibition) at 10 µM; 190,000 compounds, 2.2% hits;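 active = thallium flux slope and its plate-corrected score both differing from the plate sample mean at a set confidence after two filtering rounds, in either direction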;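 also: slope of fluorescence scaled to starting intensity during 10 to 20 s after thallium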
Target sequence (Q9H2X9 whole entry, looked up): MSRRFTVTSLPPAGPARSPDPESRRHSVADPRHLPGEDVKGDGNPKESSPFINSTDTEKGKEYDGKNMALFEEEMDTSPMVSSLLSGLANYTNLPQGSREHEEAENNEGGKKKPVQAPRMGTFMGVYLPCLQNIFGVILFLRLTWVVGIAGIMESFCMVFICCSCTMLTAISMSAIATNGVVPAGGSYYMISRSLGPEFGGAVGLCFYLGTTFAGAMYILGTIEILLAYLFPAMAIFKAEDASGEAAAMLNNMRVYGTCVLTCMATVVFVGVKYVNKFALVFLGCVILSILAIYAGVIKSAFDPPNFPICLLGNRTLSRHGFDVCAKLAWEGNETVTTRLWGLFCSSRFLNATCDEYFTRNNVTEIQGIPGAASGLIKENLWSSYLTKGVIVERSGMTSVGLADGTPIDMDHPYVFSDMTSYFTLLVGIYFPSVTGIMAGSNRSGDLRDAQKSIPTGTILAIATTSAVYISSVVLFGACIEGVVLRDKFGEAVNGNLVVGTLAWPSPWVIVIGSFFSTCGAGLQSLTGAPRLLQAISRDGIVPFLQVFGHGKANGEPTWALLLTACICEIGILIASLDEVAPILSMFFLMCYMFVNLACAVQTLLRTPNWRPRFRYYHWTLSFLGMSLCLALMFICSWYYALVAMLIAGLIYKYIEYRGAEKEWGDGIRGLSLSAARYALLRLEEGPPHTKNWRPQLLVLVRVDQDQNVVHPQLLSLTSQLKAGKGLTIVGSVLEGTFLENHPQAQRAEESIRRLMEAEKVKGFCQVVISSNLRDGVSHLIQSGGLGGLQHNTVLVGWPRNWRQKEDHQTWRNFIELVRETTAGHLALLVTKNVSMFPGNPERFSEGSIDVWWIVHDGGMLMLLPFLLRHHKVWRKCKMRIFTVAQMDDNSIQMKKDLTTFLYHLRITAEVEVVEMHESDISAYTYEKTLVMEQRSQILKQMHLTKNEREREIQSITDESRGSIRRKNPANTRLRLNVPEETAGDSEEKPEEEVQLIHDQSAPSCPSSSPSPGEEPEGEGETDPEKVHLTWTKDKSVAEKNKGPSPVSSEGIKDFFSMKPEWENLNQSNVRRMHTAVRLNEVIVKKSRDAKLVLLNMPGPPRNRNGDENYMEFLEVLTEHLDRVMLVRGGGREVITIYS
MrgX1 agonist = agonists of human MrgX1 receptor, primary screen, HEK293 cells, Fluo-4 calcium flux; Fluo-4 calcium fluorescence, agonist mode; stronger effect = higher value; 310,000 compounds, 0.44% hits; Mas-related G-protein coupled receptor member X1 (Homo sapiens), Q96LB2; B-score at 10 µM;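 active = calcium response B-score plate-corrected fluorescence ratio at least 3 library SD, with starting fluorescence B-score inside 5 SD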
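Assay system: MrgX1-expressing HEK293 cells / Amount: fifteen thousand cells per well / Doses: test compound in the initial addition of three / Timing: cells plated overnight, dye loaded 0.5 h 37 °C, 0.5 h room temperature / Technique: kinetic calcium dye fluorescence, Fluo-4 NW / Control set: positive and negative controls per plate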
MrgX1 PAM = positive allosteric modulators of MrgX1, primary screen, HEK293 cells, Fluo-4 calcium flux; Mas-related G-protein coupled receptor member X1 (Homo sapiens), Q96LB2; FDSS; stronger effect = higher value; B-score at 10 µM; 310,000 compounds, 0.63% hits; AID 588675, 2011;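 active = plate-corrected calcium response at least 3 library SD above typical, normal starting fluorescence, not activating the receptor alone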;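 also: compound read alongside a low EC10 to EC30 dose of BAM8-22 agonist; peak minus trough fluorescence over baseline measured at the second addition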
RGS4 block = RGS4 inhibitors, primary screen, cell-based, HEK293 M3R inducible RGS4, calcium flux | Fluo-4 calcium flux; stronger effect = higher value; triggered by carbachol at its EC20 | 310,000 compounds, 0.45% hits | B-score at 10 µM | AID 463165, 2010;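 active = B-score, a plate-corrected calcium signal, over three deviations above library mean, with baseline fluorescence within five deviations of library mean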;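 also: RGS4 expression induced by doxycycline in cells with stable M3 receptor; B-score is computed from the integrated fluorescence ratio over baseline after carbachol; higher B-score means a larger calcium signal and so more RGS4 inhibition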
RGS4 inh valid = enhanced carbachol calcium response, M3R/RGS4 cells, RGS4 inhibitor project, cell-based, validation screen, HEK293 M3R/RGS4, calcium flux. 1,700 compounds, 65% hits. carbachol calcium Fluo-4 fluorescence; carbachol added at its EC20; 0 = buffer wells, 100 = carbachol control. shares compounds with RGS4 block. calcium response, % at 10 µM;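 active = duplicate-averaged calcium response above the buffer-only control mean plus 5 SD of those controls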;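 also: integrated fluorescence ratio F max minus min over baseline F0; higher response in RGS4-induced cells means RGS4 inhibition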
RGS4 uninduced = carbachol calcium response in non-induced M3R cells, confirmation, counter-screen for RGS4 inhibitor project, cell-based, HEK293 M3R; activity (percent), % at 10 µM; 1,900 compounds, 20% hits; shares compounds with RGS4 block; carbachol calcium Fluo-4; submaximal (EC20) carbachol stimulus; buffer wells 0%, carbachol control wells 100%; call rule not given here;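 also: RGS4 induction absent so cells express M3R without RGS4; higher means more calcium signal and flags a non-specific hit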
M3R basal Ca ctr = second RGS4 inhibitor counter-screen in uninduced cells lacking carbachol; shares compounds with RGS4 block; HEK293 M3R/RGS4 non-induced, Fluo-4 calcium, no carbachol; normalised: buffer wells 0%, carbachol wells 100%; calcium response (agonist-mode artifact), % at 10 µM; 1,900 compounds, 22% hits;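 active = duplicate-averaged calcium rise in uninduced cells above buffer wells' mean plus 5 SD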
Starred values were filed as active, the others as inactive; i = inactive; nt = not tested or not shown. Only some compounds are listed: those with a hit (about 4.7% of all), similar ones and a draw of the others.

SMILES | MrgX1 antagonist | RGS4 act | Cl transport mod | MrgX1 agonist | MrgX1 PAM | RGS4 block | RGS4 inh valid | RGS4 uninduced | M3R basal Ca ctr
Oc1c(C=Nc2ccc(Cl)cn2)sc2ccccc12 | i | i | 0.5 | i | i | i | nt | nt | nt
COc1nn(-c2ccccc2)c(=O)c(Cl)c1Cl | i | i | nt | i | i | 5* | 10%* | i | i
COc1ccc(C(C[N+](=O)[O-])C2(c3ccc(OC)c(OC)c3)C(=O)c3ccccc3C2=O)cc1 (centres undefined) | i | i | 0.19 | i | i | 16* | 60%* | 37%* | i
Cc1cccc(NC(=O)c2ccc3c(c2)OCCO3)n1 | i | i | nt | i | i | i | nt | nt | nt
COc1ccc(C(C[N+](=O)[O-])c2c(-c3ccccc3)cc3ccccn23)cc1 (centres undefined) | i | i | -0.44 | i | i | 15* | 12%* | i | i
COc1ccc(N/C(=N/c2nc(C)cc(C)n2)NC(=O)c2ccccc2)cc1 | i | i | 1.3 | i | i | i | nt | nt | nt
O=C(/C(=C/O)N=Nc1ccccc1)c1ccc(Cl)cc1 | i | i | 0.35 | i | i | 8.7* | 64%* | 78%* | i
Cc1[nH]n(-c2ccccc2)c(=O)c1/C=N/c1nn[nH]n1 | i | i | 0.63 | i | i | i | nt | nt | nt
CC1(C)Cc2c(c(-c3ccco3)nc3sc4c(NCCN5CCOCC5)ncnc4c23)CO1 | i | i | -0.49 | i | i | i | nt | nt | nt
CC(Sc1ccccc1)C(=O)NNC(=O)c1ccncc1 (centres undefined) | i | i | nt | i | i | i | nt | nt | nt
CCOC(=O)C(C)/C(C)=N/NC(N)=S (centres undefined) | i | i | 1.7 | i | i | 17* | 54%* | i | i
Cc1ccccc1N=C1NC(=O)/C(=C/c2cccnc2)S1 | i | i | -0.58 | i | i | i | nt | 46%* | i
Cc1ccccc1NC(=O)CN1CCN(C)CC1 | i | i | nt | i | i | i | nt | nt | nt
Cc1cc(C(=O)NCCc2ccc(S(N)(=O)=O)cc2)c(C)o1 | i | i | nt | i | i | i | nt | nt | nt
CSCC[C@H](N)C(=O)N1CCC(C(=O)N[C@H](C)C(=O)Nc2ccc(C(C)C)cc2)CC1 | i | i | nt | i | i | i | nt | nt | nt
CC(=O)N1CCC(=NNc2ccnc3cc(Cl)ccc23)CC1 | i | i | nt | i | i | 6.9* | 28%* | i | i
O=C(O)c1ccc(/C=C/C(=O)c2ccc3c(c2)OCCCO3)cc1 | i | i | nt | i | i | 14* | 47%* | i | i
O=C(OCC(=O)c1c[nH]c2ccccc12)c1cc2ccccc2cc1O | i | i | -0.36 | i | i | i | nt | nt | nt
CCc1sc(NC(C)=O)nc1-c1ccccc1 | i | i | -0.018 | i | i | i | nt | nt | nt
CC(C)N(CC#CCC(O)(c1ccccc1)c1ccccc1)CCO | nt | i | 0.52 | nt | nt | i | nt | nt | nt
COC(=O)c1ccc(COc2ccccc2/C=C(\C#N)C(=O)Nc2ccc(C)cc2)cc1 | i | i | 0.26 | i | i | i | i | i | i
Cn1c(Cc2ccccc2)nnc1SCC(=O)N1CCCCC1 | i | i | -0.42 | i | i | i | nt | nt | nt
Oc1ccc(C[C@@H]2CNC(=S)N2CCCCC2CCCCC2)cc1 | i | i | -0.3 | i | i | 5.3* | 18%* | i | i
O=C(CCCN1CCOCC1)c1ccc2c(c1)OCCO2 | i | i | 0.48 | i | i | i | i | i | i
N#C/C(=C/c1ccc(O)cc1)C(=O)NCc1ccc(Cl)cc1 | i | i | nt | i | i | i | i | i | i
SMILES | MrgX1 antagonist | RGS4 act | Cl transport mod | MrgX1 agonist | MrgX1 PAM | RGS4 block | RGS4 inh valid | RGS4 uninduced | M3R basal Ca ctr
O=C(NNC(=O)c1cccs1)c1ccco1 | i | i | 0.23 | i | i | i | nt | nt | nt
CS(=O)Cc1cc(Sc2ccccc2)nc(-c2ccncc2)n1 (centres undefined) | i | i | nt | i | i | i | nt | nt | nt
CCOC(=O)C1=C(c2ccccc2)N=c2s/c(=C\c3cccc(O)c3)c(=O)n2C1c1cccs1 (centres undefined) | i | i | -0.32 | i | i | i | nt | nt | nt
CCOc1ccc(OCc2ccc(C(=O)N3CCCC3)o2)cc1 | i | i | -1 | i | i | i | nt | nt | nt
CCn1c(/N=C/c2c[nH]c3ccccc23)nc2ccccc21 | i | i | -0.47 | i | i | i | nt | i | i
Cc1ccc(C(C)C)c(OCC(=O)NNC(=O)CC2OC(=O)c3ccccc32)c1 (centres undefined) | i | i | nt | i | i | i | nt | nt | nt
COC(=O)c1cn(C(=O)/C=C/c2ccc(OC)c(OC)c2)c2ccccc12 | i | i | 0.54 | i | i | 4.7* | i | i | i
CCN(CC(=O)NC(C)C)Cc1nc2c(Br)cc(Br)cc2c(=O)[nH]1 | i | i | 0.23 | i | i | 5* | 25%* | i | 12%*
N#Cc1ccsc1NC(=O)C1CCN(S(=O)(=O)c2cccs2)CC1 | i | i | nt | i | i | i | nt | nt | nt
O=C(CSc1ccc(F)cc1)NCC1(N2CCOCC2)CCCCC1 | i | i | nt | i | i | i | nt | nt | nt
CCN(C(=O)CSc1nnc(Cc2cccc3ccccc23)n1N)C1CCS(=O)(=O)C1 (centres undefined) | i | i | -0.59 | i | i | i | nt | nt | nt
